Laboratory results: ChEMBL document CHEMBL4130566, “χ-Space Screening of Dermorphin-Based Tetrapeptides through Use of Constrained Arylazepinone and Quinolinone Scaffolds” (ACS Med Chem Lett, 2017)
Square brackets hold non-standard residues; d marks the D form. Peptide text beside a SMILES is read from it.

Tests used:
[1] = target: T1, Delta-type opioid receptor (Mus musculus, UniProt P32300); experiment: Displacement of [125I]-Deltorphin II from mouse FLAG-tagged delta-type opioid receptor expressed in HEK293 cell membranes after 60 mins by gamma counting analysis
T1 sequence (P32300 whole entry): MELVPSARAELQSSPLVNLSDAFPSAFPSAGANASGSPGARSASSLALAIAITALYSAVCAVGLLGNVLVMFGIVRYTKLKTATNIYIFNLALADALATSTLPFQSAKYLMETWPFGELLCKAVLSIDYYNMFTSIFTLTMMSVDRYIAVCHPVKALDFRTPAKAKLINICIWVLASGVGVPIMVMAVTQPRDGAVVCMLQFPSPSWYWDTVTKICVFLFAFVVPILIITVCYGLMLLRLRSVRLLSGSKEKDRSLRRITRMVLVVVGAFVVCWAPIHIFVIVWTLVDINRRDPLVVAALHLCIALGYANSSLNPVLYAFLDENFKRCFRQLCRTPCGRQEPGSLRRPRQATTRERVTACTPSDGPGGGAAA
Method in brief: (§1)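 Competitive radioligand displacement binding in HEK293 cells expressing MOP or DOP. The MOP-selective tracer is [125I]-DAMGO and the DOP-selective tracer is [125I]-Deltorphin II. Values are reported as IC50.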

Mu-type opioid receptor [2] = target: Mu-type opioid receptor (Mus musculus, UniProt P42866); experiment: Displacement of [125I]-DAMGO from mouse FLAG-tagged Mu-type opioid receptor expressed in HEK293 cell membranes after 60 mins by gamma counting analysis; method in brief: as §1
Chain of Mu-type opioid receptor (Mus musculus, UniProt P42866) (P42866 whole entry): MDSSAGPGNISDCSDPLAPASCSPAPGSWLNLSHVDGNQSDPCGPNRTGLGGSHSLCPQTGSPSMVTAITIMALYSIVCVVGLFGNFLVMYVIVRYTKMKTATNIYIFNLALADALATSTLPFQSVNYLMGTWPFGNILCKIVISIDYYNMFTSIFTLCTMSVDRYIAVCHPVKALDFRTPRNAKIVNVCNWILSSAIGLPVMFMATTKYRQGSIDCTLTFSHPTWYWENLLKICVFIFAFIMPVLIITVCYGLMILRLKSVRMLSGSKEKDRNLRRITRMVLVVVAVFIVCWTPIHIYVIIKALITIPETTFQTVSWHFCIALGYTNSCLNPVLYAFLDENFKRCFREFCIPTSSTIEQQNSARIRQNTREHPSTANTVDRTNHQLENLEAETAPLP

Mu-type opioid receptor [3] = target: T2, Mu-type opioid receptor (Cavia porcellus, UniProt P97266); experiment: (§2) Agonist activity at mu-opioid receptor in guinea pig ileum assessed as inhibition of electrically induced contractions; type: functional
T2 sequence (P97266 whole entry): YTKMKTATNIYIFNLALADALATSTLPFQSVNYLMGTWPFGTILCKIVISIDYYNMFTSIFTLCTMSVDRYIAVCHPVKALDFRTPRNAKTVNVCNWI
Method in brief: (§3)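 Guinea pig ileum (GPI) serves as the MOP-representative tissue and mouse vas deferens (MVD) as the DOP-representative tissue. Values are reported as IC50.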

Mus musculus = species on record: Mus musculus; experiment: Selectivity ratio of IC50 for mouse FLAG-tagged delta-type opioid receptor expressed in HEK293 cell membranes to IC50 for mouse FLAG-tagged Mu-type opioid receptor expressed in HEK293 cell membranes; type: cell-based
[4] = target: T1, Delta-type opioid receptor; experiment: Agonist activity at delta-type opioid receptor in mouse vas deferens assessed as inhibition of electrically stimulated contractions; type: functional; method in brief: as §3
[5] = target: Delta-type opioid receptor (Mus musculus) (UniProt P32300); experiment: Antagonist activity at delta-type opioid receptor in mouse vas deferens assessed as inhibition of DPDPE-induced electrically stimulated contractions; type: functional
Chain of Delta-type opioid receptor (Mus musculus) (P32300 whole entry): as the sequence (P32300 whole entry) above

[6] = target: Mu-type opioid receptor (Cavia porcellus) (UniProt P97266); experiment: Antagonist activity at mu-opioid receptor in guinea pig ileum assessed as inhibition of TAPP-induced reduction in electrically stimulated contractions; type: functional
Chain of Mu-type opioid receptor (Cavia porcellus) (P97266 whole entry): as the sequence (P97266 whole entry) above

[7] = target: T3, Delta-type opioid receptor (Rattus norvegicus, UniProt P33533); experiment: Displacement of [3H][Ile5,6]-deltorphin II from delta-type opioid receptor in Sprague-Dawley rat brain membranes; type: cell membranes, Membrane
T3 sequence (P33533 whole entry): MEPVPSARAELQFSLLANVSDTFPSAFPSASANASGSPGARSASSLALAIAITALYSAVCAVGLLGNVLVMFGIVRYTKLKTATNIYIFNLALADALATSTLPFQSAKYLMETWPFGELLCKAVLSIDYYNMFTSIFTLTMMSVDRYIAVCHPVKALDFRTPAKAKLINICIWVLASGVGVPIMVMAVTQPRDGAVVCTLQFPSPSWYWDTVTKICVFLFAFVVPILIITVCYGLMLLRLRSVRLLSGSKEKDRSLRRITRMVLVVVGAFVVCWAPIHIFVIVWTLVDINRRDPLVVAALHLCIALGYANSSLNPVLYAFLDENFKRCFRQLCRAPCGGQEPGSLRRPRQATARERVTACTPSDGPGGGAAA

Mu-type opioid receptor [8] = target: T4, Mu-type opioid receptor (Rattus norvegicus, UniProt P33535); experiment: Displacement of [3H]naloxone from Mu-type opioid receptor in Sprague-Dawley rat brain membranes; type: cell membranes, Membrane
T4 sequence (P33535 whole entry): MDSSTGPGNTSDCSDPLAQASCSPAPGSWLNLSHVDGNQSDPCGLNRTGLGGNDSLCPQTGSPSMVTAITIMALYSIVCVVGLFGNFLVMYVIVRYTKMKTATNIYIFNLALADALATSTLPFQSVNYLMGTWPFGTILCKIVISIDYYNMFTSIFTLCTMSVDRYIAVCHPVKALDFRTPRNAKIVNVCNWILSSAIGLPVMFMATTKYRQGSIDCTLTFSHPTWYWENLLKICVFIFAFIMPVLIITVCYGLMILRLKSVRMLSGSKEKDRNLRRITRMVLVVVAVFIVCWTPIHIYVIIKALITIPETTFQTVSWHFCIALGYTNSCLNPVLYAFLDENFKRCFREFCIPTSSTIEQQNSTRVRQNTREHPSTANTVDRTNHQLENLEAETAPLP

[9] = target: T1, Delta-type opioid receptor; experiment: Agonist activity at delta-type opioid receptor in ICR mouse vas deferens assessed as […] of electrically stimulated contractions after 3 mins post dose; type: functional
Mu-type opioid receptor [10] = target: T4, Mu-type opioid receptor; experiment: Displacement of [3H]-CTOP from Mu-type opioid receptor in Sprague-Dawley rat brain homogenate after 180 mins by scintillation counting
[11] = target: T3, Delta-type opioid receptor; experiment: Displacement of [H][p-ClPhe4]-DPDPE from delta-type opioid receptor in Sprague-Dawley rat brain homogenates after 180 mins by scintillation counting
Mu-type opioid receptor [12] = target: T2, Mu-type opioid receptor; experiment: Agonist activity at mu-opioid receptor in Hartley guinea pig ileum assessed as inhibition of electrically induced contractions after 3 mins post dose; type: functional; method in brief: as §3
[13] = target: Mu-type opioid receptor (Cavia porcellus) (UniProt P97266); experiment: as §2; type: functional; method in brief: as §3
[14] = target: Delta-type opioid receptor (Homo sapiens, UniProt P41143); experiment: Binding affinity to delta-type opioid receptor (unknown origin)
Chain of Delta-type opioid receptor (Homo sapiens, UniProt P41143) (P41143 whole entry): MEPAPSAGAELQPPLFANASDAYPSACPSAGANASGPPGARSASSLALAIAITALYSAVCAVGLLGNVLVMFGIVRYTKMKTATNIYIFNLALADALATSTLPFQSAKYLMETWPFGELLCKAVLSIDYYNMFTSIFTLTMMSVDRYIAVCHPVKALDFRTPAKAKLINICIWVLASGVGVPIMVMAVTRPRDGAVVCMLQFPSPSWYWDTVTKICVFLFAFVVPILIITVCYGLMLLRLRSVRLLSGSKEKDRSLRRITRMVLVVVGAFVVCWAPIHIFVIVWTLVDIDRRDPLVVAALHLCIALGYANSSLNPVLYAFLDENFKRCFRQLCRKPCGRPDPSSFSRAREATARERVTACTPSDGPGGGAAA

Mu-type opioid receptor [15] = target: Mu-type opioid receptor (Homo sapiens, UniProt P35372); experiment: Binding affinity to Mu-type opioid receptor (unknown origin)
Chain of Mu-type opioid receptor (Homo sapiens, UniProt P35372) (P35372 whole entry): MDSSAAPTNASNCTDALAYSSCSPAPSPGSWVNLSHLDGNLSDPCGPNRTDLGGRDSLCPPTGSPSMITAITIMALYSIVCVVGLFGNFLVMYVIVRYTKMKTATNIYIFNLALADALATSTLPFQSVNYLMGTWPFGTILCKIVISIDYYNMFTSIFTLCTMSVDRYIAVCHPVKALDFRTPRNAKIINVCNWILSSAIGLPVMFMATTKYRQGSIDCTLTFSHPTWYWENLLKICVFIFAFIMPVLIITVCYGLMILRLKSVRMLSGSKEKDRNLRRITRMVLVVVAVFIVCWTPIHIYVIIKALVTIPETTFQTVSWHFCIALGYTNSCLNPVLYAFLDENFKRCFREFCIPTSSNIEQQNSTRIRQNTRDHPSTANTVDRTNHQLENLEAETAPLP

Row | Compound | IC50 [1] [nM] | IC50 (Mu-type opioid receptor [2]) [nM] | IC50 (Mu-type opioid receptor [3]) [nM] | Ratio IC50 (Mus musculus) | IC50 [4] [nM] | further results
1 | Cc1cc(O)cc(C)c1C[C@H](N)C(=O)N[C@H](CCCNC(=N)N)C(=O)N[C@H]1Cc2c(ccc3ccccc23)CN(CC(N)=O)C1=O | 1 | 0.33 | 0.252 | 3 | 1.42 | 
2 | Cc1cc(O)cc(C)c1C[C@H](N)C(=O)N[C@H](CCCNC(=N)N)C(=O)N[C@H]1Cc2ccc3ccccc3c2CN(CC(N)=O)C1=O | 153 | 2.19 | 21.4 | 70 | 114 | 
3 | Cc1cc(O)cc(C)c1C[C@H](N)C(=O)N[C@H](C)C(=O)N[C@H]1Cc2ccc3ccccc3c2CN(CC(N)=O)C1=O | 167 | 1.78 |  | 94 |  | Ke [5]: 306 nM; Ke [6]: 2.88 nM
4 | Cc1cc(O)cc(C)c1C[C@H](N)C(=O)N[C@H](C)C(=O)N[C@H]1Cc2cc3ccccc3cc2CN(CC(N)=O)C1=O |  |  |  |  |  | Ke [5]: 360 nM; Ke [6]: 5.53 nM
5 | C[C@@H](NC(=O)[C@@H](N)Cc1ccc(O)cc1)C(=O)N[C@H]1Cc2ccccc2CN(CC(N)=O)C1=O |  |  | 50.4 |  | 47.1 | IC50 [7]: 15.8 nM; IC50 (Mu-type opioid receptor [8]): 34.4 nM
6 | C[C@@H](NC(=O)[C@@H](N)Cc1ccc(O)cc1)C(=O)N[C@@H](Cc1ccccc1)C(=O)NCC(N)=O (H-Y[dA]FG-NH2) |  |  |  |  |  | IC50 [9]: 263 nM; IC50 (Mu-type opioid receptor [10]): 36.7 nM; IC50 [11]: 1250 nM; IC50 (Mu-type opioid receptor [12]): 35 nM
7 | C[C@@H](NC(=O)[C@@H](N)Cc1ccc(O)cc1)C(=O)N[C@@H](Cc1ccccc1)C(=O)NCC(=O)N[C@@H](Cc1ccc(O)cc1)C(=O)N1CCC[C@H]1C(=O)N[C@@H](CO)C(N)=O [DERMORPHIN] |  |  | 1.06 |  |  | 
8 | Cc1cc(O)cc(C)c1C[C@H](N)C(=O)N[C@H](C)C(=O)N[C@H]1Cc2c(ccc3ccccc23)CN(CC(N)=O)C1=O | 2.07 | 0.39 | 1.13 | 5 | 0.86 | 
9 | Cc1cc(O)cc(C)c1C[C@H](N)C(=O)N(C)[C@H](C)C(=O)N[C@H]1Cc2c(ccc3ccccc23)CN(CC(N)=O)C1=O | 1.47 | 0.35 | 0.43 | 4 | 1.09 | 
10 | Cc1cc(O)cc(C)c1C[C@H](N)C(=O)N[C@H](CCCNC(=N)N)C(=O)N[C@H]1Cc2ccc(Br)cc2CN(CC(N)=O)C1=O | 60.7 | 0.76 |  | 80 | 8.51 | IC25 [13]: 22 nM
11 | Cc1cc(O)cc(C)c1C[C@H](N)C(=O)N[C@H](CCCNC(=N)N)C(=O)N[C@H]1Cc2ccccc2N(CC(N)=O)C1=O | 630 | 1.62 |  | 389 | 90.5 | IC35 [13]: 33.7 nM
12 | Cc1cc(O)cc(C)c1C[C@H](N)C(=O)N[C@H](CCCN=C(N)N)C(=O)N[C@H]1Cc2ccccc2CN(CC(N)=O)C1=O |  |  |  |  |  | Ki [14]: 0.6 nM; Ki (Mu-type opioid receptor [15]): 0.15 nM
